From paper PMC8903075 (Biomaterials science, 2021)
≈ marks a conversion by molar mass, not a printed value. Values belong to the molecule of their own block, whether it stands above or below them.

Key:
[1] = tested on: P. aeruginosa (ATCC 27853); experiment: microbe, parasite or virus in culture; type: cell-based, Pseudomonas aeruginosa; details: for MIC, Gram-negative, P. aeruginosa: ATCC 27853, 18 h
[2] = tested on: methicillin-resistant S. epidermidis (MRSE) (RP62A); experiment: microbe, parasite or virus in culture; type: cell-based, Staphylococcus epidermidis; details: for MIC, Gram-positive, MRSE: methicillin-resistant (RP62A, 18 h)
MRSA [3] = experiment: Fluorescence microscopy; type: cell-based, Staphylococcus aureus; details: 12 μg mL^−1, 2 h, 37 °C
How it was run: (§1)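 Mid-log cultures grown at 37 °C, diluted to 1 × 10^6 CFU mL−1, exposed to test compound for 2 h at 37 °C alongside untreated controls. Cells pelleted at 3000 rpm for 15 min at 4 °C and PBS-washed. Stained with DAPI (10 μg mL−1) for 15 min on ice in the dark, washed twice, then stained the same way with PI (5 μg mL−1). Imaged under oil immersion.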

MRSA [4] = experiment: Transmission electron microscopy; type: cell-based, Staphylococcus aureus; details: 12 μg mL^−1, 2 h, TSB, 37 °C
How it was run: (§2)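 Mid-log bacteria exposed to test compound in TSB for 2 h at 37 °C, with untreated samples as controls. Cells pelleted at 3000 rpm for 15 min, washed four times in PBS, resuspended in deionized water. A drop placed on carbon-coated Cu grids, excess blotted off, dried about 1 h. Imaged by TEM at 60 kV.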

E. coli [5] = type: cell-based; details: 48 h, 0.188 μg mL^−1
E. coli [6] = experiment: Fluorescence microscopy; type: cell-based; details: 12 μg mL^−1, 2 h, 37 °C
How it was run: as §1

MRSA [7] = experiment: Bacterial membrane depolarization assay, DiSC3; type: cell-based, Staphylococcus aureus; details: 1 × MIC, 2 × MIC and 4 × MIC; concentration-dependent; repeated three times with duplicates
E. coli [8] = experiment: Bacterial membrane depolarization assay, DiSC3; type: cell-based; details: 1 × MIC, 2 × MIC and 4 × MIC; concentration-dependent; repeated three times with duplicates
[9] = tested on: methicillin-resistant S. aureus (MRSA) (ATCC 33591); experiment: microbe, parasite or virus in culture; type: cell-based, Staphylococcus aureus; details: for MIC, Gram-positive, MRSA: ATCC 33591, 18 h
E. coli [10] = experiment: Outer membrane permeability assay; type: cell-based; details: 1 × MIC; 37 °C, 1 h; percent uptake relative to 16 mM melittin
[11] = HPLC retention time as estimate of amphiphilicity; type: physicochemical; details: HPLC data of Table S2 in ESI, which is not in the material
E. coli [12] = experiment: Time-kill assay; type: cell-based; details: 2 × MIC; 1 × 10^6 CFU mL^−1; repeated three times
How it was run: (§3)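 Bacteria grown overnight in TSB at 37 °C to mid-log phase and diluted to 1 × 10^6 CFU mL−1. Incubated with test compound at several concentrations, with suspensions plated on agar at set time points. Plates incubated 20 h at 37 °C before colony counting. Assay repeated three times.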

MRSA [13] = type: cell-based, Staphylococcus aureus; details: 48 h, 0.094 μg mL^−1
MRSA [14] = experiment: Time-kill assay; type: cell-based, Staphylococcus aureus; details: 1 × 10^6 CFU mL^−1, repeated three times
How it was run: as §3

E. coli (ATCC 25922) = experiment: microbe, parasite or virus in culture; type: cell-based; details: for MIC, Gram-negative, E. coli: ATCC 25922, 18 h
E. coli [15] = experiment: Transmission electron microscopy; type: cell-based; details: 12 μg mL^−1, 2 h, TSB, 37 °C
How it was run: as §2

Structure (SMILES): CCCCCCCCCCCC(=O)NCCCC[C@H](NC(=O)c1cc(NC(=O)CN(C[C@H](CCCCN)NC(=O)[C@@H](N)CCCCN)S(=O)(=O)c2ccc(Cl)cc2)cc(NC(=O)CN(C[C@H](CCCCN)NC(=O)[C@@H](N)CCCCN)S(=O)(=O)c2ccc(Cl)cc2)c1)C(N)=O [Compound 17]
MIC, Gram-negative, P. aeruginosa [1]: 3 to 6 µg/mL
MIC, Gram-positive, MRSE [2]: 3 to 6 µg/mL
Membrane integrity of MRSA by DAPI/PI fluorescence (MRSA [3]): compromised
MRSA cell membrane morphology by TEM (MRSA [4]): membranes have been damaged
Inhibition of biofilm formation of E. coli (E. coli [5]): around 40%
Membrane integrity of E. coli by DAPI/PI fluorescence (E. coli [6]): compromised
Membrane depolarization of MRSA, DiSC3(5) fluorescence (MRSA [7]): dramatic enhancement of fluorescence intensity
Membrane depolarization of E. coli, DiSC3(5) fluorescence (E. coli [8]): dramatic enhancement of fluorescence intensity
MIC, Gram-positive, MRSA [9]: 3 to 6 µg/mL
Permeabilization of E. coli outer membrane (NPN uptake) (E. coli [10]): more than 50%
HPLC retention time (RT), estimate of amphiphilicity [11]: 19.70 min
Time to complete killing of E. coli (E. coli [12]): ≤ 6 h
Inhibition of biofilm formation of MRSA (MRSA [13]): ~50%
Time to complete killing of MRSA (MRSA [14]; 2 × MIC): ≤ 6 h
Time to eradicate MRSA (MRSA [14]; 8 × MIC): roughly 2 h
MIC, Gram-negative, E. coli (E. coli (ATCC 25922)): 3 to 6 µg/mL
E. coli cell membrane morphology by TEM (E. coli [15]): membranes have been damaged

MIC, Gram-negative, P. aeruginosa [1]: 6 to 12.5 µg/mL
MIC, Gram-positive, MRSE [2]: 3 to 6 µg/mL
MIC, Gram-positive, MRSA [9]: 3 to 6 µg/mL
MIC, Gram-negative, E. coli (E. coli (ATCC 25922)): 3 to 6 µg/mL
Structure (SMILES): CCCCCCCCCCCC(=O)NCCCC[C@H](NC(=O)c1cc(NC(=O)CN(C[C@H](CCCCN)NC(=O)[C@@H](N)CCCCN)S(=O)(=O)c2ccccc2)cc(NC(=O)CN(C[C@H](CCCCN)NC(=O)[C@@H](N)CCCCN)S(=O)(=O)c2ccccc2)c1)C(N)=O [Compound 1]

MIC ([1]; Pseudomonas aeruginosa, ATCC27853, 18 h, read-out: MIC, Gram-negative, P. aeruginosa): 1.5 to 3 µg/mL (≈ 4.53 to 9.05 µM)
MIC ([2]; Staphylococcus epidermidis, MRSE, 18 h, read-out: MIC, Gram-positive, MRSE): 0.75 to 1.5 µg/mL (≈ 2.26 to 4.53 µM)
MIC ([9]; Staphylococcus aureus, ATCC33591|MRSA, 18 h, read-out: MIC, Gram-positive, MRSA): 0.75 to 1.5 µg/mL (≈ 2.26 to 4.53 µM)
MIC (E. coli (ATCC 25922); Escherichia coli, ATCC25922, 18 h, read-out: MIC, Gram-negative, E. coli): 0.75 to 1.5 µg/mL (≈ 2.26 to 4.53 µM)
Structure (SMILES): O=C(O)c1cn(C2CC2)c2cc(N3CCNCC3)c(F)cc2c1=O [Ciprofloxacin, reference compound]

MIC, Gram-positive, MRSA [9]: 6 to 12.5 µg/mL
MIC, Gram-negative, E. coli (E. coli (ATCC 25922)): 6 to 12.5 µg/mL
Structure (SMILES): CCCCCCCCCCCCCCCC(=O)NCCCC[C@H](NC(=O)c1cc(NC(=O)CN(C[C@H](CCCCN)NC(=O)[C@@H](N)CCCCN)S(=O)(=O)c2ccccc2)cc(NC(=O)CN(C[C@H](CCCCN)NC(=O)[C@@H](N)CCCCN)S(=O)(=O)c2ccccc2)c1)C(N)=O [Compound 2]
